Laboratory results: ChEMBL document CHEMBL3774372, “Design, physico-chemical properties and biological evaluation of some new N-[(phenoxy)alkyl]- and N-{2-[2-(phenoxy)ethoxy]ethyl}aminoalkanols as anticonvulsant agents” (Bioorg Med Chem, 2016)
Calls of active or inactive are those of the source. The calls are words filed in the database; no cut-off is given here.

How the values were obtained:
[1] = molecular target: Neurotensin receptor type 1 (Homo sapiens) (UniProt P30989); assay: Displacement of [125I]Tyr3-neurotensin from human recombinant NT1 receptor expressed in CHO cells at 10^-5 M; type: cell-based
Sequence of Neurotensin receptor type 1 (Homo sapiens) (P30989 whole entry): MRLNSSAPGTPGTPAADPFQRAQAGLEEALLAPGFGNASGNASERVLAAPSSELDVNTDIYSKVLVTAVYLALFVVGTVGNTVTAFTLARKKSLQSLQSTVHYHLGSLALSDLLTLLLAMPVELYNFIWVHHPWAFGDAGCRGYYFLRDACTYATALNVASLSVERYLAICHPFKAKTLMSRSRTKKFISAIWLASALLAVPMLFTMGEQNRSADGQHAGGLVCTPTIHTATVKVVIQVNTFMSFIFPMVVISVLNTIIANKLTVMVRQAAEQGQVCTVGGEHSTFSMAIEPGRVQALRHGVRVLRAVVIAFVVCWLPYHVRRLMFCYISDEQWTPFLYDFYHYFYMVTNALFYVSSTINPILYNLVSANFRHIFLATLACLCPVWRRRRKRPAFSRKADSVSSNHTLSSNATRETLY
Summary of the method: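 Radioligand binding screen run at a single test concentration of 10^-5 M. Each target used its stated receptor source (human recombinant CHO or HEK-293 cells, endogenous cell lines, or rat tissue membranes) with the listed radioligand.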

Mus musculus [2] = assay: Anticonvulsant activity in mouse assessed as protection against 6 Hz psychomotor seizure at 50 mg/kg, ip after 0.5 hrs; type: functional, organism-based
Summary of the method: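 Suspension in 0.5% methylcellulose given ip to mice; corneal stimulation with 0.2 ms monopolar rectangular pulses at 6 Hz for 3 s from a constant current device, mice restrained then released to observation cage. Protected if normal exploratory behaviour resumed within 10 s of stimulation. Scored as protected/tested, 4 mice per group.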

[3] = MRT in CD1 mouse brain at 12.92 mg/kg, ip measured up to 240 mins by LC/ESI-MS/MS analysis; type: ADME, organism-based
Mus musculus [4] = assay: Cmax in CD1 mouse plasma at 12.92 mg/kg, ip measured up to 240 mins by LC/ESI-MS/MS analysis; type: ADME, organism-based; set-up: dose 12.92 mg/kg, route intraperitoneal; conditions: in vivo, 4 h
[5] = Ratio of drug level in brain to plasma in CD1 mouse at 1 mg/kg, iv administered as single dose measured after 15 mins by LC/ESI-MS/MS analysis; type: ADME, organism-based; conditions: brain and plasma, read-out: BPR
[6] = AUC (0 to infinity) in CD1 mouse brain at 12.92 mg/kg, ig measured up to 240 mins by LC/ESI-MS/MS analysis; type: ADME, organism-based; set-up: dose 12.92 mg/kg, route […], time infinity; conditions: po
Mus musculus [7] = assay: Anticonvulsant activity in ip dosed mouse assessed as protection against subcutaneous pentylenetetrazol-induced seizures measured after […]; type: functional
Mus musculus [8] = assay: Volume of distribution in steady state in CD1 mouse plasma at 1 mg/kg, iv measured up to 240 mins by LC/ESI-MS/MS analysis; type: ADME, organism-based; conditions: in vivo, 4 h
Vibrio harveyi [9] = assay: Antimutagenic activity against Vibrio harveyi BB7XM assessed as inhibition of NQNO-induced mutagenicity after 48 hrs; type: functional
Summary of the method: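 V. harveyi cultures grown exponentially to A600 0.1 at 30 °C, exposed to test compound for 15 min, then to NQNO, and grown on to A600 0.3–0.4. 5 × 10⁶ cells plated on BOSS agar with neomycin (100, final). Neomycin-resistant colonies counted after 48 h at 30 °C. Result given as % inhibition of NQNO mutagenicity; three independent repeats.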

[10] = MRT in CD1 mouse brain at 12.92 mg/kg, ig measured up to 240 mins by LC/ESI-MS/MS analysis; type: ADME, organism-based; conditions: po
Mus musculus [11] = assay: AUMC (0 to infinity) in CD1 mouse plasma at 12.92 mg/kg, ip measured up to 240 mins by LC/ESI-MS/MS analysis; type: ADME, organism-based; conditions: in vivo, 4 h
[12] = Ratio of drug level in brain to plasma in CD1 mouse at 12.92 mg/kg, ig administered as single dose measured after 120 mins by LC/ESI-MS/MS analysis; type: ADME, organism-based; conditions: brain and plasma, po, read-out: BPR
Mus musculus [13] = assay: Half life in CD1 mouse plasma at 12.92 mg/kg, ip measured up to 240 mins by LC/ESI-MS/MS analysis; type: ADME, organism-based; conditions: in vivo, 4 h
Mus musculus [14] = assay: Tmax in CD1 mouse plasma at 12.92 mg/kg, ip measured up to 240 mins by LC/ESI-MS/MS analysis; type: ADME, organism-based; conditions: in vivo, 4 h
Mus musculus [15] = assay: AUMC (0 to infinity) in CD1 mouse plasma at 1 mg/kg, iv measured up to 240 mins by LC/ESI-MS/MS analysis; type: ADME, organism-based; conditions: in vivo, 4 h
Summary of the method: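 Male CD1 mice fasted overnight, single iv dose 1 mg/kg; sampled at 0, 5, 15, 30, 60, 120 and 240 min (one sample per mouse, four mice per time), under ketamine/xylazine. Heparinized plasma quantified by validated LC/ESI-MS/MS; non-compartmental moment method; AUMC extrapolated to infinity using terminal rate constant from log-linear regression.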

[16] = Retention time of the compound in mouse liver microsomes at 20 uM preincubated for 15 mins followed by addition of NADPH-regenerating system measured after 5 to 90 mins by […] analysis; type: ADME
Summary of the method: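 Mouse liver microsomes (0.4 mg/mL) with test compound (20 µM) in 100 mM potassium phosphate, pH 7.4, were preincubated 15 min at 37 °C. An NADPH-regenerating system was then added and incubation ran 5–90 min at 37 °C. Levallorphan (20 µM) served as internal standard, and reactions were quenched with perchloric acid. The supernatant was analysed by UPLC/MS. Duplicate incubations.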

[17] = Ratio of drug level in brain to plasma in CD1 mouse at 12.92 mg/kg, ip administered as single dose measured after 120 mins by LC/ESI-MS/MS analysis; type: ADME, organism-based; conditions: brain and plasma, read-out: BPR
Mus musculus [18] = assay: Neurotoxicity in mouse at 300 mg/kg, ip after 0.5 hrs by rotarod test; type: toxicity, organism-based; conditions: in vivo
Summary of the method: (§1)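 Mice were dosed ip with compound suspended in 0.5% methylcellulose. Rotarod: a 1 in. knurled rod turning at 6 rpm. Neurotoxicity was scored as failure to stay on the rod for at least 1 min in each of three trials. Results are given as the number of animals affected out of the number tested.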

Mus musculus [19] = assay: Neurotoxicity in mouse at 30 mg/kg, ip after 4 hrs by rotarod test; type: toxicity, organism-based; conditions: in vivo; summary of the method: as §1
hERG (KCNH2) = hERG (KCNH2) (Homo sapiens, UniProt Q12809); assay: Displacement of [3H]astemizole from human recombinant ERG expressed in HEK293 cells at 10^-4 M; type: cell-based; conditions: HEK293 cells that express human recombinant ERG, probe [3H]astemizole
Sequence of hERG (KCNH2) (Q12809 whole entry): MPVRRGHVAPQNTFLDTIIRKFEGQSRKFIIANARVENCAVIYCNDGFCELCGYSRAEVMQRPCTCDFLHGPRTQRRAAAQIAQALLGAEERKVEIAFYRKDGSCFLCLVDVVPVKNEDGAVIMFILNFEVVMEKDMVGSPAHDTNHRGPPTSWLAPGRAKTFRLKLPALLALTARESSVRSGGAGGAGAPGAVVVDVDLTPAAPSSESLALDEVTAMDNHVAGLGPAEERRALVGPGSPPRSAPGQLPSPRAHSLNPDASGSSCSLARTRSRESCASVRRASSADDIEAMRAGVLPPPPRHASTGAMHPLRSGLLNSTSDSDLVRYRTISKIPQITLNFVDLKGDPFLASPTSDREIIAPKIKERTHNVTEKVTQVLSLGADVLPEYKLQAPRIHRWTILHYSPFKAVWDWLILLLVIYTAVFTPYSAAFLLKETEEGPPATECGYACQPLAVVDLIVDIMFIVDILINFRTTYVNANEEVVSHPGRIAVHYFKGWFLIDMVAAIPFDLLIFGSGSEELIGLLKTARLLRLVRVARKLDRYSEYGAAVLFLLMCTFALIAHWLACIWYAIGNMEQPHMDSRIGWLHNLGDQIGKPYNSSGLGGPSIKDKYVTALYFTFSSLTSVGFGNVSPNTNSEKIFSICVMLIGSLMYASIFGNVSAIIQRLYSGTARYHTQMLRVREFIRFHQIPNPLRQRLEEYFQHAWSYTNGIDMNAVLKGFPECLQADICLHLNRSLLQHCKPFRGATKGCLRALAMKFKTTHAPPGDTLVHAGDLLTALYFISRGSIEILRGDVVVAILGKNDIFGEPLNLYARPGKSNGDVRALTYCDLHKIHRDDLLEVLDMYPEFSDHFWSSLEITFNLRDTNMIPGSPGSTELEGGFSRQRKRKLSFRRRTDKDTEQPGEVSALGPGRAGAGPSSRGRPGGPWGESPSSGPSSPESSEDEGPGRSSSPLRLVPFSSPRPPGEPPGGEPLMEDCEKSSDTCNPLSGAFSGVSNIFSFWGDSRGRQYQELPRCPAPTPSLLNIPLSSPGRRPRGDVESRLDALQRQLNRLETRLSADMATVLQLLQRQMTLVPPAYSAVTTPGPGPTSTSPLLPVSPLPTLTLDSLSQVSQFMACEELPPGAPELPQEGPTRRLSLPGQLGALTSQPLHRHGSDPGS

Vibrio harveyi [20] = assay: Mutagenicity in Vibrio harveyi BB7 assessed as number of colonies after 48 hrs (reference value: 13 to 14 no_unit); type: ADME, organism-based; conditions: in vivo
Summary of the method: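 Vibrio harveyi mutagenicity test: test compound was added to exponentially growing cultures (A600 = 0.1, 30 °C) and grown to OD600 0.3–0.4. Then 5 × 10^6 cells were plated on BOSS agar with neomycin (final 100 µg/mL) and incubated 48 h at 30 °C. Neomycin-resistant colonies were counted. Triplicate; controls were water, DMSO and NQNO 40 ng/mL.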

[21] = Tmax in CD1 mouse brain at 12.92 mg/kg, ig measured up to 240 mins by LC/ESI-MS/MS analysis; type: ADME, organism-based; conditions: po
Rattus norvegicus = assay: Anticonvulsant activity in rat assessed as protection against maximal electric shock-induced seizures at 30 mg/kg, ip measured after 2 hrs; type: functional, organism-based
Summary of the method: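 Rats dosed ip or orally as 0.5% methylcellulose suspension; maximal electroshock at listed time. Protection = abolition of hindlimb tonic extension; 4 rats per group, scored protected/tested.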

Mus musculus [22] = assay: Anticonvulsant activity in mouse assessed as protection against maximal electric shock-induced seizures at 10 mg/kg, ip measured after 0.5 hrs; type: functional, organism-based
Summary of the method: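 Mice dosed ip with suspension in 0.5% methylcellulose; maximal electroshock applied at the listed time after dosing. Protection = abolition of hindlimb tonic extension component of seizure; reported as animals protected/animals tested.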

[23] = molecular target: Prostacyclin receptor (Homo sapiens) (UniProt P43119); assay: Displacement of [3H]iloprost from human recombinant Prostanoid IP receptor expressed in HEK293 cells at 10^-5 M; type: cell-based
Sequence of Prostacyclin receptor (Homo sapiens) (P43119 whole entry): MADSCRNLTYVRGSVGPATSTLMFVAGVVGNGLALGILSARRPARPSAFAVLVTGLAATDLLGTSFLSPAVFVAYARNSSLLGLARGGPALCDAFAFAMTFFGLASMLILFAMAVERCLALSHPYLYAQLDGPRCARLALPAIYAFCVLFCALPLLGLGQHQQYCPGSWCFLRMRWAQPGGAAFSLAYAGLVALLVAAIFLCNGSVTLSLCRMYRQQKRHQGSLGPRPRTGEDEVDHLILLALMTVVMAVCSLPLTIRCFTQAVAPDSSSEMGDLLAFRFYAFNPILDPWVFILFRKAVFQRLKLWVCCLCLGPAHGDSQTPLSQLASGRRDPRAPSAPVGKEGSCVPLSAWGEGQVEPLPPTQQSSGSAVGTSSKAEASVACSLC
Summary of the method: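 Radioligand displacement screen with the test agent at a single 10^-5 M concentration; receptor source and radioligand per target as tabulated (recombinant human cell lines or rat cerebral cortex/urinary bladder).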

In the case of `Cc1cccc(C)c1OCCOCCN[C@H](C)CO`, the inhibition [1] is reported as -4.2% and the Activity (Mus musculus [2]) is reported as “Active”.

`Cc1cccc(C)c1OCCOCCN[C@H](C)CO.Cl` showed an MRT [3] of 1.38 h, a Cmax (Mus musculus [4]) of 1190 ng/mL and a Kp at […] [5] of 5.36. The AUC(0-inf) [6] was 1220 µg·h/mL, the ED50 (Mus musculus [7]) was > 45 mg/kg and the Vdss (Mus musculus [8]) was 0.8997 L/kg. For the same compound, the “inhibition (INH)” value (Vibrio harveyi [9]) was 41%, the MRT [10] was 1.23 h and the AUMC (Mus musculus [11]) was 1280 ng·h²/mL. For the same compound, the Kp at 2 h [12] was 3.18, the t1/2 (Mus musculus [13]) was 1.29 h and the Tmax (Mus musculus [14]) was 5 min. It also gave an AUMC (Mus musculus [15]) of 956 ng·h²/mL, a Retention_time [16] of 3.81 min and a Kp at 2 h [17] of 2.86. For the same compound, the Activity (Mus musculus [18]) was “Toxic”, the Activity (Mus musculus [19]) was “Non-toxic” and the inhibition at 100 µM (hERG (KCNH2)) was 3.6%. For the same compound, the Activity (Vibrio harveyi [20]) was 20 and the Tmax [21] was 5 min.

In the case of `Cc1cccc(C)c1OCCOCCN[C@@H](C)CO`, the Activity (Rattus norvegicus) is reported as “inactive”, the Activity (Mus musculus [22]) is reported as “inactive” and the inhibition [23] is reported as -6%.
